TRPC4 inh – inhibitors of mouse TRPC4 channel, primary screen, Fluo4 calcium, HEK293 TRPC4beta/mu-opioid cells | Short transient receptor potential channel 4 (Mus musculus), Q9QUQ5 | DAMGO-evoked Fluo4 calcium flux; stronger effect = lower value | B-score at 10 µM | 300,000 tested, 0.39% active;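 active = B-score over 3 SD under the library average, no early fluorescence shift, positive overall ratio signal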
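Material: HEK293 cells with stable TRPC4beta plus mu-opioid receptor expression / Probe or stimulus: DAMGO in two steps, submaximal then maximal / Compound: single concentration per test compound / Technique: kinetic Fluo4 fluorescence imaging of calcium influx / Read-out: per-well B score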
TRPC4 act – activators of mouse TRPC4 channel, primary screen, Fluo4 calcium, HEK293 TRPC4beta/mu-opioid cells. 310,000 tested, 0.49% active. B-score at 10 µM. Short transient receptor potential channel 4 (Mus musculus), Q9QUQ5. Fluo4 calcium fluorescence; stronger effect = higher value;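 active = B-score above 5 SD of library B-scores, and initial fluorescence ratio not above library mean plus 5 SD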;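 note: positive B-score marks a calcium rise read as TRPC4 activation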
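Technique: kinetic Fluo4 calcium fluorescence; Test system: TRPC4beta and mu-opioid receptor HEK293 stable cells; Measure: B-scored integrated calcium fluorescence ratio; Benchmarks: low control buffer alone, high control maximal DAMGO; Schedule: 45 min room-temperature Fluo4 loading, 110 s read.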
Kir21 inh – inhibitors of mouse Kir2.1 inward-rectifier potassium channel | 310,000 tested, 0.85% active | HEK293-Kir2.1, FluxOR thallium flux fluorescence; stronger effect = lower value | B-score at 10 µM | AID 1672, 2009 | Inward rectifier potassium channel 2 (Mus musculus), P35561;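 active = fluorescence ratio B-score at or below minus 3 SD of library scores, with starting-brightness B-score within 2 SD, cut at about -4.2 in these data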;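 note: channel flux triggered by added potassium and thallium sulfate stimulus; B-score of peak minus minimum fluorescence over baseline after thallium stimulus; more negative B-score means stronger Kir2.1 block with less thallium influx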
Target sequence (P35561 whole entry, looked up): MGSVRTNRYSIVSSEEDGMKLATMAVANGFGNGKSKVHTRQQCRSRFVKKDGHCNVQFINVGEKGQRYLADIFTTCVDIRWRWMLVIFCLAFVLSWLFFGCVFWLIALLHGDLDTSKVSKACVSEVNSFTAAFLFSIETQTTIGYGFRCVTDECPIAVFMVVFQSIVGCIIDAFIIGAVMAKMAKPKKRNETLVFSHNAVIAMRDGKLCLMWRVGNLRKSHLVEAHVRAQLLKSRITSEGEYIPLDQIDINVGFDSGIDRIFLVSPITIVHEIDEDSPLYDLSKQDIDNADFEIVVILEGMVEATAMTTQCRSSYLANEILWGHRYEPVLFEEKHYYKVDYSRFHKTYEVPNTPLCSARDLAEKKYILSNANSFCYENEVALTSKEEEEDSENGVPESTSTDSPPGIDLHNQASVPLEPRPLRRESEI
TRPC4 potent – positive allosteric modulators of TRPC4, primary screen, cell-based, mouse TRPC4beta, HEK293 mu-opioid, Fluo-4 calcium; Short transient receptor potential channel 4 (Mus musculus), Q9QUQ5; DAMGO EC20, Fluo-4 Ca2+ flux; stronger effect = higher value; B-score at 10 µM; 310,000 tested, 0.42% active;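 active = B-score of calcium response area above 5 SD of library B-scores, with initial fluorescence ratio within 5 SD of library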
TRPC6 activator – mouse TRPC6 channel activators, primary screen, cell-based, HEK293, membrane potential dye; Short transient receptor potential channel 6 (Mus musculus), Q61143; HEK293-TRPC6 membrane potential dye fluorescence; stronger effect = higher value; B-score at 10 µM; 310,000 tested, 0.13% active; AID 2550, 2010;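 active = B-score of the integrated fluorescence ratio above library mean plus 3 SD, and starting fluorescence ratio within library mean plus 5 SD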;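 note: higher score means more depolarization so channel activation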
TRPC6 inhibitor – mouse TRPC6 channel inhibitors, primary screen, cell-based, HEK293, membrane potential dye. Short transient receptor potential channel 6 (Mus musculus), Q61143. ACh-evoked depolarization; stronger effect = lower value. B-score at 10 µM. 310,000 tested, 1.1% active;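 active = B-score under library mean minus 3 SD, initial fluorescence not abnormally high, positive integrated signal ratio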;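 note: B-score derived from integrated fluorescence ratio over the kinetic read; more negative B-score means stronger inhibition of depolarization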
Each line names hits and unclear results; the compound was inactive in the other large screens. Hits are enriched below; roughly 2.9% of the tested compounds scored in any of these assays.

Cc1ccc(CSCCNS(=O)(=O)c2ccc(C)cc2)cc1	Kir21 inh -5.5
O=c1c2cccc3c2c(nn1CN1CCOCC1)-c1ccccc1-3	none
CC(=O)c1ccc(OCC(O)CN2CCN(S(=O)(=O)c3c(C)cc(C)cc3C)CC2)cc1 (configuration not stated)	TRPC4 potent 22
CNC(=S)N1N=C(c2ccccc2)CC1c1ccc(OC)c(OC)c1 (configuration not stated)	TRPC4 potent 11
O=C(CSc1ccccn1)N1CCN(c2ncc(C(F)(F)F)cc2Cl)CC1	TRPC4 act 49
COc1ccc(C(=O)NC2CCN(CC(=O)NC3CCCCC3)CC2)cc1	TRPC4 inh -6
CC(C)C[C@H]1CN=C(Nc2ccccc2)N1CCC1CCCC1	none
O=S(=O)(NCCc1cccs1)c1ccc(Br)cc1	Kir21 inh -5.3
CC(C)c1c(O)nc(SCC(=O)N2CCCCC2)[nH]c1=O	TRPC4 potent 10
O=C(Cn1cc(C(F)(F)F)ccc1=O)N/N=C/c1ccc(Cl)c(Cl)c1	none
Cc1cc(C)c(S(=O)(=O)N2CCN(C)CC2)c(C)c1	TRPC4 potent 21
Cc1cc(N/N=C/c2ccc(O)cc2)c2cccc(C)c2n1	none
NC(=O)Cc1nc(-c2ccccc2)cs1	none
Cc1c(C(=O)NCCc2ccccc2)oc2ccccc12	TRPC4 potent 22
Fc1ccc(Cn2cccc2C2=NC(c3ccccc3)CO2)cc1 (configuration not stated)	Kir21 inh -5.9
CC1CCCN(CCCNC(=O)CCn2nc(-c3ccccc3)ccc2=O)C1 (configuration not stated)	TRPC4 potent 11
CCCCNCC1C(Oc2ccc(Cl)cc2)C(=O)N1c1ccccc1C (configuration not stated)	TRPC4 inh -6
Cc1ccc(CSc2nnc(-c3cccc(S(=O)(=O)N4CCOCC4)c3)n2C2CCCC2)cc1	TRPC4 potent 18
CC(OC(=O)c1cc(S(=O)(=O)N(C)c2ccccc2)ccc1Cl)C(=O)Nc1ccc2c(c1)OCCO2 (configuration not stated)	none
Cc1cccn2c(=O)c3cc(C(=O)NC4CCCCC4)c(=N)n(CCN4CCOCC4)c3nc12	none
CCOC(=O)C1=C(C)NC(SC)=C(C#N)C1CC(C)C (configuration not stated)	Kir21 inh -7.08
CCc1nnc(NC(=O)CSc2nnc(-c3ccccc3OC)n2-c2ccc(C)cc2)s1	none
O=C1CN(c2nc(-c3ccccc3)c3cc(Cl)ccc3n2)c2ccccc2N1	none
COc1ccc(Cn2nnnc2C(c2ccccc2Cl)N2CCN(C3CCCC3)CC2)cc1 (configuration not stated)	Kir21 inh -5.1
CC(Sc1nnnn1C)C(=O)NC1CCCc2ccccc21 (configuration not stated)	none
COc1ccc(N2CCN(c3cc(C)c4cccc(C)c4n3)CC2)cc1	none
COc1cc2c(cc1OC)C1(NCC2)C(=O)Nc2ccccc21 (configuration not stated)	none
CN1CCc2c(sc3c2C(=O)NC(c2cccs2)N3)C1 (configuration not stated)	none
O=C(NNC(=S)NC(=O)c1sc2ccccc2c1Cl)c1ccc(Cl)cc1	TRPC4 potent 56
C=CCc1cc(Cl)ccc1OCCn1ccnc1	TRPC4 act 116, TRPC4 potent 14
CC(=O)NC(CC(=O)NCC(c1ccco1)N(C)C)c1ccccc1 (configuration not stated)	TRPC4 act 92
Cc1oc(C(C)(C)C)cc1C(=O)N1CCN(c2ncccc2C(F)(F)F)CC1	TRPC4 potent 11
CC1(C(=O)N(CC(=O)NC2CCCC2)Cc2ccco2)CC(=O)N=C2C=CC=CN21 (configuration not stated)	none
Cc1ccccc1C1c2[nH]c3ccccc3c2C[C@H]2C(=O)N(C3CCN(Cc4ccccc4)CC3)CC(=O)N12 (some centres not stated)	TRPC4 act 48
CCC[C@H]1COCCS(=O)(=O)N1Cc1ccc(Br)cc1	Kir21 inh -6.1
COc1ccc(Nc2ncnc3c2cnn3Cc2ccccc2)cc1OC	none
CN(C)C(=O)c1c(NC(=O)c2ccccc2)sc2c1CCC2	none
COc1ccc(S(=O)(=O)N2CC(=O)Nc3ccccc32)cc1F	none
CC1CCCC(C)N1C(=O)CSc1nc2ccccc2s1 (configuration not stated)	none
CC(C)(C)c1cnnn1-c1ccc(C(=O)CCl)cc1	Kir21 inh -6.5
CCC(=O)c1ccccc1OCCCN1CCC(Cc2ccccc2)CC1	Kir21 inh -5.4, TRPC6 inhibitor -6.5
Cc1ccnc(NC(=O)Cn2cc([N+](=O)[O-])cn2)c1	TRPC4 inh -8
CC(C)(C)C1CCc2onc(C(=O)Nc3cccc(O)c3)c2C1 (configuration not stated)	none
Cc1ccc(C)c2[nH]c(=O)c(CN(Cc3nnnn3C3CCCCC3)CC3CCCO3)cc12 (configuration not stated)	TRPC4 inh -6
CCN(c1nc(N)c(C(=O)N=C(N)N)nc1Cl)C(C)C	TRPC4 act 100, Kir21 inh -5.7
NS(=O)(=O)c1ccc(CCNC(=O)CSc2nc3ccsc3c(=O)n2C2CC2)cc1	none
Cc1nnc(OCc2nc3ccccc3n2C)c2ccccc12	Kir21 inh -4.7
CN(Cc1ccccn1)C(=O)CC1C(=O)NCCN1Cc1ccc(F)cc1Cl (configuration not stated)	none
Cc1ccc(C)c2[nH]c(=O)c(C(c3nnnn3Cc3ccco3)N3CCc4ccccc4C3)cc12 (configuration not stated)	TRPC4 potent 11
Cc1cc(OCc2cc(C(=O)N(C)CCCN3CCOCC3)no2)cc(C)c1Cl	none
CCC1CCCCN1S(=O)(=O)c1ccccc1[N+](=O)[O-] (configuration not stated)	Kir21 inh -4.3
O=[N+]([O-])c1cccc(S(=O)(=O)NCCc2cccs2)c1	none
CSC1=N/C(=C\c2ccc(Cl)cc2)C(=O)N1N(C)C	none
O=C(CCC(=O)OCC(=O)c1ccc(Br)cc1)Nc1cccc2cccnc12	none
Cn1c2ccccc2c(=O)c2ccc(C#CC3(N)CCCCC3)cc21	TRPC6 inhibitor -8.61
COCCn1nnnc1C(c1cccc(OC)c1OC)N1CCN(C2CCCCC2)CC1 (configuration not stated)	TRPC4 inh -6
CCN(CC)CCNC(=O)Cn1nc(Cc2ccccc2)c2ccccc2c1=O	none
O=C(O)/C=C/c1cn(-c2ccccc2)nc1-c1ccc2c(c1)OCCO2	none
CCCCCc1c(O)nc(SCCN(CC)CC)[nH]c1=O	TRPC4 act 46
Cc1ccc(S(=O)(=O)NCc2c(-c3ccccc3)noc2C)cc1	Kir21 inh -4.3
COCC(=O)Nc1sc2c(c1C(=O)OC)CCC(C)C2 (configuration not stated)	none

Assay outcomes deposited in PubChem by Johns Hopkins Ion Channel Center.
